From ChEMBL document CHEMBL1165881, “Synthesis and cytotoxicity evaluation of (tetrahydro-beta-carboline)-1,3,5-triazine hybrids as anticancer agents” (Eur J Med Chem, 2010)

Assays:
[1] = system: A549; assay: Cytotoxicity against human […] cells after 72 hrs by MTT assay; assay type: functional, cell-based
Procedure, shortened: (§1)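 Seeded at 5000–10000 cells/well, incubated at 37 °C in CO2 with compounds at a range of concentrations, controls included, in triplicate wells. After 72 h, MTT solution (5 mg/mL) added; absorbance read at 540 nm. % cytotoxicity = 100 × [1 − (X/R1)] versus control absorbance; IC50 by nonlinear regression. Values are means of at least two independent experiments, three determinations each.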

[2] = system: PA-1; assay: Cytotoxicity against human PA1 cells after 72 hrs by MTT assay; assay type: functional, cell-based; procedure, shortened: as §1
[3] = system: KB; assay: Cytotoxicity against human KB cells after 72 hrs by MTT assay; assay type: functional, cell-based; procedure, shortened: as §1
[4] = system: K562; assay: Cytotoxicity against human K562 cells after 72 hrs by MTT assay; assay type: functional, cell-based; procedure, shortened: as §1
[5] = system: SW-620; assay: Cytotoxicity against human SW620 cells after 72 hrs by MTT assay; assay type: functional, cell-based; procedure, shortened: as §1
[6] = system: MIA PaCa-2; assay: Cytotoxicity against human MIAPaCa2 cells after 72 hrs by MTT assay; assay type: functional, cell-based; procedure, shortened: as §1
[7] = Cytotoxicity against mouse NIH/3T3 cells after 72 hrs by MTT assay; assay type: cell-based, NIH3T3; procedure, shortened: as §1
[8] = system: MCF7; assay: Cytotoxicity against human MCF7 cells after 72 hrs by MTT assay; assay type: functional, cell-based; procedure, shortened: as §1
[9] = system: DU-145; assay: Cytotoxicity against human DU145 cells after 72 hrs by MTT assay; assay type: functional, cell-based; procedure, shortened: as §1
[10] = Homo sapiens, A549, 72 h, read-out: IC50
[11] = Homo sapiens, PA-1, 72 h, read-out: IC50
[12] = Homo sapiens, K562, 72 h, read-out: IC50
[13] = Homo sapiens, SW-620, 72 h, read-out: IC50
[14] = Homo sapiens, MIA PaCa-2, 72 h, read-out: IC50
[15] = Mus musculus, NIH3T3, 72 h, read-out: IC50
[16] = Homo sapiens, DU-145, 72 h, read-out: IC50
[17] = Homo sapiens, MCF7, 72 h, read-out: IC50

Structure (SMILES)	IC50 ([3]; Homo sapiens, KB, 72 h) [µM]	IC50 [1, 10] [µM]	IC50 [2, 11] [µM]	IC50 [4, 12] [µM]	IC50 [5, 13] [µM]	IC50 [6, 14] [µM]	IC50 [7, 15] [µM]	IC50 [9, 16] [µM]	IC50 [8, 17] [µM]	also measured
COC(=O)[C@@H]1Cc2c([nH]c3ccccc23)[C@@H](c2ccc(C)cc2)N1c1nc(N2CCN(C)CC2)nc(N2CCN(C)CC2)n1 (racemic)	0.106	–	–	–	–	–	–	–	–	IC50 ([1]; a549): Not Active; IC50 ([2]; pa-1): Not Active; IC50 ([4]; k562): Not Active; IC50 ([5]; sw-620): Not Active; IC50 ([6]; mia paca-2): Not Active; IC50 ([7]; nih3t3): Not Active; IC50 ([8]; mcf7): Not Active; IC50 ([9]; du-145): Not Active
COC(=O)[C@H]1Cc2c([nH]c3ccccc23)[C@H](c2cc(OC)c(OC)c(OC)c2)N1c1nc(N2CCN(C)CC2)nc(N2CCN(C)CC2)n1 (relative stereo)	2.43	5.67	2.75	3	3.15	7.54	2.17	2.01	–	IC50 ([8]; mcf7): Not Active
COC(=O)[C@@H]1Cc2c([nH]c3ccccc23)[C@H](c2ccc(OC)cc2)N1c1nc(N2CCN(C)CC2)nc(N2CCN(C)CC2)n1	–	–	–	–	–	–	–	–	–	IC50 ([1]; a549, read-out: IC50): 3.13 µM; IC50 ([2]; pa-1, read-out: IC50): 2.77 µM; IC50 ([3]; kb): 7.54 µM; IC50 ([4]; k562, read-out: IC50): 4.83 µM; IC50 ([5]; sw-620, read-out: IC50): 1.19 µM; IC50 ([6]; mia paca-2, read-out: IC50): 3.62 µM; IC50 ([7]; nih3t3, read-out: IC50): 1.62 µM; IC50 ([8]; mcf7, read-out: IC50): 9 µM; IC50 ([9]; du-145, read-out: IC50): 10.3 µM
COC(=O)[C@H]1Cc2c([nH]c3ccccc23)[C@H](c2ccc(OC)cc2)N1c1nc(N2CCN(C)CC2)nc(N2CCN(C)CC2)n1	0.99	–	2.05	6	2.15	6.23	3.16	2.58	11	–
COC(=O)[C@@H]1Cc2c([nH]c3ccccc23)[C@@H](c2ccc(C(C)C)cc2)N1c1nc(N2CCN(C)CC2)nc(N2CCN(C)CC2)n1	3.73	1.75	2.89	2.24	5.92	–	2.63	–	6.73	IC50 ([6]; mia paca-2): Not Active; IC50 ([9]; du-145): Not Active
COC(=O)[C@H]1Cc2c([nH]c3ccccc23)[C@H](c2ccc(Cl)cc2)N1c1nc(N2CCN(C)CC2)nc(N2CCN(C)CC2)n1 (racemic)	1.98	–	6.39	5.01	2.73	7.12	2.22	–	–	IC50 ([8]; mcf7): Not Active; IC50 ([9]; du-145): Not Active
COC(=O)[C@@H]1Cc2c([nH]c3ccccc23)[C@H](c2ccc(OC)cc2)N1c1nc(N2CCN(C)CC2)nc(N2CCN(C)CC2)n1 (racemic)	–	–	2.72	7.13	–	–	2.33	5.35	6.06	IC50 ([1]; a549, read-out: IC50): 6.3 µM; IC50 ([3]; kb): 1.46 µM; IC50 ([5]; sw-620, read-out: IC50): 3.32 µM; IC50 ([6]; mia paca-2, read-out: IC50): 7.37 µM
CCCN1CCN(c2nc(N3CCN(CCC)CC3)nc(N3[C@H](c4ccc(OC)cc4)c4[nH]c5ccccc5c4C[C@H]3C(=O)OC)n2)CC1	3.54	1.67	–	–	–	–	2.24	7.11	2.07	IC50 ([2]; pa-1): Not Active; IC50 ([5]; sw-620): Not Active
COC(=O)[C@@H]1Cc2c([nH]c3ccccc23)[C@@H](c2ccc(OC)cc2)N1c1nc(N2CCN(C)CC2)nc(N2CCN(C)CC2)n1 (racemic)	–	–	2.03	–	–	–	–	10.5	–	IC50 ([1]; a549, read-out: IC50): 5.67 µM; IC50 ([3]; kb): 1.87 µM; IC50 ([4]; k562): Not Active; IC50 ([5]; sw-620, read-out: IC50): 4.26 µM; IC50 ([6]; mia paca-2, read-out: IC50): 6.35 µM; IC50 ([7]; nih3t3, read-out: IC50): 4.78 µM; IC50 ([8]; mcf7, read-out: IC50): 12.4 µM
COC(=O)[C@@H]1Cc2c([nH]c3ccccc23)[C@H](c2cc(OC)c(OC)c(OC)c2)N1c1nc(N2CCN(C)CC2)nc(N2CCN(C)CC2)n1 (racemic)	17.9	–	5.32	–	–	–	6.71	5.22	5.96	–
COC(=O)[C@H]1Cc2c([nH]c3ccccc23)[C@H](c2ccc(C)cc2)N1c1nc(N2CCN(C)CC2)nc(N2CCN(C)CC2)n1	1.86	2.34	6.91	3.22	2.65	7	2.16	2.14	5.89	–
COC(=O)[C@@H]1Cc2c([nH]c3ccccc23)[C@H](c2ccc(C(C)C)cc2)N1c1nc(N2CCN(C)CC2)nc(N2CCN(C)CC2)n1	6.88	1.76	0.27	6.43	1.93	1.81	1.17	2.87	5.93	–
COC(=O)[C@H]1Cc2c([nH]c3ccccc23)[C@@H](c2ccc(OC)cc2)N1c1nc(N2CCN(C)CC2)nc(N2CCN(C)CC2)n1	1.82	11.5	3.34	4.48	3.27	5.26	5.28	2.45	12.3	–
COC(=O)[C@H]1Cc2c([nH]c3ccccc23)[C@@H](c2ccccc2)N1c1nc(N2CCN(C)CC2)nc(N2CCN(C)CC2)n1	1.83	8.62	1.79	6.45	3.24	5.88	11.4	7.76	8.28	–
COC(=O)[C@H]1Cc2c([nH]c3ccccc23)[C@H](c2ccccc2)N1c1nc(N2CCN(C)CC2)nc(N2CCN(C)CC2)n1	1.98	–	1.93	5.34	2.84	6.11	6	2.81	6.21	–
CCN1CCN(c2nc(N3CCN(CC)CC3)nc(N3[C@H](c4ccc(OC)cc4)c4[nH]c5ccccc5c4C[C@H]3C(=O)OC)n2)CC1	1.22	1.61	–	–	–	–	1.86	1.67	1.34	IC50 ([2]; pa-1): Not Active; IC50 ([5]; sw-620): Not Active
